Assay results published in ChEMBL document CHEMBL1132324, “Structure-activity relationships in 1,4-benzodioxan-related compounds. 6. Role of the dioxane unit on selectivity for alpha(1)-adrenoreceptor subtypes” (J Med Chem, 1999).

Legend:
[1] = target: T1, 5-hydroxytryptamine receptor 1A (Homo sapiens) (UniProt P08908)
T1 sequence (whole entry): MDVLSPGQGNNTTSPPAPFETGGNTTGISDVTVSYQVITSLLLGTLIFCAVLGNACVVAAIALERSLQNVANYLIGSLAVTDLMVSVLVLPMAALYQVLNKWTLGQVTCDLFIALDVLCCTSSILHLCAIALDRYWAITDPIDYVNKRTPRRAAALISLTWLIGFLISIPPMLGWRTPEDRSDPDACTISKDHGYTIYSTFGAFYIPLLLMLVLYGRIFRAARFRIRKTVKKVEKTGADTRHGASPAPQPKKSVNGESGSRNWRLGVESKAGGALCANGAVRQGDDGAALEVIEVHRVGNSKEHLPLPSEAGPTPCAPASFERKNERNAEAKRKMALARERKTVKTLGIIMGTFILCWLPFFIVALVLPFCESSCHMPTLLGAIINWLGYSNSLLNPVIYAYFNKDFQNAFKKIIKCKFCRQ

[2] = target: T1, 5-hydroxytryptamine receptor 1A (Homo sapiens); remark: listed apart in the source
[3] = target: D(2) dopamine receptor (Rattus norvegicus) (UniProt P61169); assay: The binding affinity was evaluated on Dopamine receptor D2 expressed in rat striatum by using [3H]spiperone as radioligand; type: tissue-based
Summary of the method: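 Rat striatum membranes in Tris-HCl with 10 μM pargyline, 0.1% ascorbic acid, 120 mM NaCl, 5 mM KCl, 2 mM CaCl2, 1 mM MgCl2. Incubated 15 min at 37 °C with 0.2–0.6 nM [3H]spiperone. Nonspecific binding with 1 μM (+)-butaclamol. Ki by Cheng-Prusoff. 2–3 experiments in triplicate.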

[4] = target: T2, Alpha-1A adrenergic receptor (Homo sapiens) (UniProt P35348); assay: The binding affinity was evaluated on cloned human alpha-1A adrenergic receptor expressed in chinese hamster ovary(CHO) cells by using [3H]prazosin as radioligand.; type: cell-based
T2 sequence (whole entry): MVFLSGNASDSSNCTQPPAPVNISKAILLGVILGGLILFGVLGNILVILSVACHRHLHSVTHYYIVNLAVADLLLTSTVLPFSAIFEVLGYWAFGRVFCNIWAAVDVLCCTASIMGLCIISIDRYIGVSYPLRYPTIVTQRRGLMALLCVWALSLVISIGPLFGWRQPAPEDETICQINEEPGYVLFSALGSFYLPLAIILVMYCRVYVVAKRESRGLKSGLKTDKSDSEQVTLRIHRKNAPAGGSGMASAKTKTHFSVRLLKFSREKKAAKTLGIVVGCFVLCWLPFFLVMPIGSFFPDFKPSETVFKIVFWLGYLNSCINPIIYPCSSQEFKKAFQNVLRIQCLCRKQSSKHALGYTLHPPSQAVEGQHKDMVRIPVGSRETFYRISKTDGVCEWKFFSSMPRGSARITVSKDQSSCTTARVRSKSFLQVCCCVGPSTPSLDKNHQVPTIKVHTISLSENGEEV
Summary of the method: (§1)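 Membranes (30 μg protein) from CHO cells stably expressing each human α1 subtype, in 50 mM Tris-HCl pH 7.4. Incubated with 0.1–0.4 nM [3H]prazosin for 30 min at 25 °C, competitor 1 pM–10 μM. Nonspecific binding with 10 μM phentolamine. Ki by Cheng-Prusoff. 2–3 experiments in triplicate.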

[5] = target: Adrenergic receptor alpha-2 (Rattus norvegicus) (UniProt P22086+P19328+P22909); assay: The binding affinity was evaluated on alpha-2 adrenergic receptor expressed in rat cortex by using [3H]rauwolscine as radioligand.
Summary of the method: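 Male Sprague-Dawley rat cerebral cortex membranes, washed in Tris-HCl pH 7.4 and held in buffer with 10 μM pargiline and 0.1% ascorbic acid. Incubated 30 min at 25 °C with 0.5-1.5 nM [3H]rauwolscine; nonspecific binding with 10 μM phentolamine. Filtration, scintillation counting. Ki from Cheng-Prusoff; 2-3 experiments in triplicate.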

[6] = target: 5-hydroxytryptamine receptor 2A (Rattus norvegicus) (UniProt P14842); assay: The binding affinity was evaluated on 5-hydroxytryptamine 2A receptor expressed in rat cortex by using [3H]ketanserin as radioligand.
Summary of the method: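 Rat cerebral cortex membranes in Tris-HCl pH 7.4 with 10 μM pargyline and 0.1% ascorbic acid. Incubated 20 min at 37 °C with 0.7–1.3 nM [3H]ketanserin. Nonspecific binding with 2 μM ketanserin. Filtration and scintillation counting. Ki by Cheng-Prusoff. 2–3 experiments in triplicate.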

[7] = target: T1, 5-hydroxytryptamine receptor 1A (Homo sapiens); assay: The binding affinity was evaluated on cloned human 5-hydroxytryptamine 1A receptor expressed in HeLa cells by using DPAT as radioligand.; type: cell-based
Summary of the method: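 Membranes from HeLa cells stably expressing human 5-HT1A, in 50 mM Tris-HCl pH 7.4, 2.5 mM MgCl2, 10 μM pargyline. Nonspecific binding with 10 μM 5-HT. Filtration. Ki by Cheng-Prusoff. 2–3 experiments in triplicate.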

[8] = target: T3, Alpha-1D adrenergic receptor (Homo sapiens) (UniProt P25100); assay: The binding affinity was evaluated on cloned human alpha-1D adrenergic receptor expressed in chinese hamster ovary(CHO) cells by using [3H]prazosin as radioligand.; type: cell-based
T3 sequence (whole entry): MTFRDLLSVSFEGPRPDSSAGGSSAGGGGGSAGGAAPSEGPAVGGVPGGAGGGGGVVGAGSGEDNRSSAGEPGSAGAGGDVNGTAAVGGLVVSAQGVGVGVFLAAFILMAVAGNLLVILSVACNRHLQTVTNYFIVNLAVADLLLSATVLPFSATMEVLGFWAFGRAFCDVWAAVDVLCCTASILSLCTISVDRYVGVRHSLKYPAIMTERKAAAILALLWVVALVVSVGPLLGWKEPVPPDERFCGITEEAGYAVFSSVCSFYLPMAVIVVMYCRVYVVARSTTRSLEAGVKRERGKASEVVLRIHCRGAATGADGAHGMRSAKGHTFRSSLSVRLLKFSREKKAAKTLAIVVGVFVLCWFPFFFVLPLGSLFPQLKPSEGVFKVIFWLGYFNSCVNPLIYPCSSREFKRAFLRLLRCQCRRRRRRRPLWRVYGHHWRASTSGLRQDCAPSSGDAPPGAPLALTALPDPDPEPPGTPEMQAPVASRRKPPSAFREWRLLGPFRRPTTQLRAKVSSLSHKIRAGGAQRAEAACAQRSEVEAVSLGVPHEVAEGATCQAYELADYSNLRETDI
Summary of the method: as §1

[9] = target: T4, Alpha-1B adrenergic receptor (Homo sapiens) (UniProt P35368); assay: The binding affinity was evaluated on cloned human alpha-1B adrenergic receptor expressed in chinese hamster ovary(CHO) cells by using [3H]prazosin as radioligand.; type: cell-based
T4 sequence (whole entry): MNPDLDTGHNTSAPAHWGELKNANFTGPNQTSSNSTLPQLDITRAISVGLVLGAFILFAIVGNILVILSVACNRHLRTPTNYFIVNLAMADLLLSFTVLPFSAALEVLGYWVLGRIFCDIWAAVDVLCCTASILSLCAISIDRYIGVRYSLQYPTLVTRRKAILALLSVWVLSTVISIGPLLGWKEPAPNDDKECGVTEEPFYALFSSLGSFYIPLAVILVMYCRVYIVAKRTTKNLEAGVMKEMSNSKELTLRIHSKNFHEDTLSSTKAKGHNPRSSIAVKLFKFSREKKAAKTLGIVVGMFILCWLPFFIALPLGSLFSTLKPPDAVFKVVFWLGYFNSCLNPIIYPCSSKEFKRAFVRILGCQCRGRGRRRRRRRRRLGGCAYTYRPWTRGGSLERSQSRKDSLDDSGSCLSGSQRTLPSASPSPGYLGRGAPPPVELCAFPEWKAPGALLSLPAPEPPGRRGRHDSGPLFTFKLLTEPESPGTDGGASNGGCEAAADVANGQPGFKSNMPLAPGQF
Summary of the method: as §1

[10] = target: T1, 5-hydroxytryptamine receptor 1A (Homo sapiens); assay: Agonist efficacy was evaluated as [35S]GTP binding on cloned human 5-hydroxytryptamine 1A receptor; type: functional
Summary of the method: (§2)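 HeLa membranes stably expressing human 5-HT1A, in 20 mM HEPES, 3 mM MgSO4, 120 mM NaCl (pH 7.4). Preincubated 20 min at 30 °C with 30 μM GDP and drug (100 μM–0.1 nM), then [35S]GTPγS (150–250 pM) added for a further 30 min at 30 °C. Nonspecific binding with 10 μM GTPγS. Filtration and scintillation counting. Stimulation is % above basal, with maximal 5-HT response = 100%. Emax and pD2 from curve fitting. Triplicate, 2–3 sessions.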

[11] = target: T2, Alpha-1A adrenergic receptor (Homo sapiens); assay: The binding affinity was evaluated on cloned human Alpha-1A adrenergic receptor expressed in chinese hamster ovary(CHO) cells by using [3H]prazosin as radioligand.; type: cell-based
Summary of the method: as §1

[12] = target: T4, Alpha-1B adrenergic receptor (Homo sapiens); assay: The binding affinity was evaluated on cloned human Alpha-1B adrenergic receptor expressed in chinese hamster ovary(CHO) cells by using [3H]prazosin as radioligand.; type: cell-based
Summary of the method: as §1

[13] = target: T3, Alpha-1D adrenergic receptor (Homo sapiens); assay: The binding affinity was evaluated on cloned human Alpha-1D adrenergic receptor expressed in chinese hamster ovary(CHO) cells by using [3H]-prazosin as radioligand.; type: cell-based
Summary of the method: as §1

[14] = target: T1, 5-hydroxytryptamine receptor 1A (Homo sapiens); assay: Maximum […] was evaluated as ([35S]GTP binding on cloned human 5-hydroxytryptamine 1A receptor; type: functional
Summary of the method: as §2

[15] = target: T5, Alpha-1D adrenergic receptor (Rattus norvegicus) (UniProt P23944); assay: Antagonist affinity was expressed as apparent pKb at Alpha-1D adrenergic receptor on isolated rat thoracic aorta (Alpha-1D); type: functional, tissue-based
T5 sequence (whole entry): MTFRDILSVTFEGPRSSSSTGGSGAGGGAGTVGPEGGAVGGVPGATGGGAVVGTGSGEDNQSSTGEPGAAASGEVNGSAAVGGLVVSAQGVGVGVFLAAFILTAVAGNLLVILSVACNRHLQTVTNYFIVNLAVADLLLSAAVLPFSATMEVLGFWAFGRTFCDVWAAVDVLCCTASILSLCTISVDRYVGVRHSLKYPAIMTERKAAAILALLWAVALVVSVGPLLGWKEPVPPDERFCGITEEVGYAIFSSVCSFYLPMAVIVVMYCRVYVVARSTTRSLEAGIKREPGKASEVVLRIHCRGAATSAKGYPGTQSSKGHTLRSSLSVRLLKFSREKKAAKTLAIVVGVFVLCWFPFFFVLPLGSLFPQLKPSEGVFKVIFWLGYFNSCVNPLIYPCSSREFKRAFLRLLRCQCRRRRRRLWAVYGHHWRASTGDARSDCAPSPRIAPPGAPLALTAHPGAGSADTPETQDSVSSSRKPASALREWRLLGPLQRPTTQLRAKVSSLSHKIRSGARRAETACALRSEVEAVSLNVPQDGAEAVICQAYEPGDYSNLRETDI
Summary of the method: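 Helicoidal strips of rat thoracic aorta at 1 g tension, with 0.1 μM cocaine and 1 μM propranolol. After ≥1 h equilibration, cumulative (–)-noradrenaline curves at 30-min intervals; the third served as control. Antagonist equilibrated 30 min before the fourth curve. Apparent pKb from log(DR−1) − log[B], 2–3 antagonist concentrations, each tested four times.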

[16] = target: T6, Alpha-1A adrenergic receptor (Rattus norvegicus) (UniProt P43140); assay: Antagonist affinity was expressed as apparent pKb at Alpha-1A adrenergic receptor on isolated rat prostatic vas deferens (alpha1A).; type: functional, tissue-based
T6 sequence (whole entry): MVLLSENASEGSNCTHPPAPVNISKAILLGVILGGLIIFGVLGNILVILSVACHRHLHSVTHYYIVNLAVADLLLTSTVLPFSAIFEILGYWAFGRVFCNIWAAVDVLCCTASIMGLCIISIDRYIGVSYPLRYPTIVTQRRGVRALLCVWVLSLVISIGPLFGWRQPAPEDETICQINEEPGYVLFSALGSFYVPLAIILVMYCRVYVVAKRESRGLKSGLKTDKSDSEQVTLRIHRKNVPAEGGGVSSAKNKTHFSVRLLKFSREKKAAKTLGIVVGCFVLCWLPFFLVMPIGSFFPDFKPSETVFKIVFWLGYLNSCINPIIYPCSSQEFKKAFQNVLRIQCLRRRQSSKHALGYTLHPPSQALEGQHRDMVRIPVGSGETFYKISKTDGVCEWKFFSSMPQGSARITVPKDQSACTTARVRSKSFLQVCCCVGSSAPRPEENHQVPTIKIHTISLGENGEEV
Summary of the method: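 Rat prostatic vas deferens in Tyrode with 0.1 μM cocaine. Equilibrated 60 min, primed twice with 10 μM noradrenaline, then a control cumulative (–)-noradrenaline curve recorded isometrically. Antagonist equilibrated 30 min before a repeat curve. Apparent pKb = log(DR−1) − log[B], with DR as the ratio of agonist EC50 with/without antagonist. 2–3 antagonist concentrations, each tested four times.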

Sequence of D(2) dopamine receptor (Rattus norvegicus) (P61169 whole entry): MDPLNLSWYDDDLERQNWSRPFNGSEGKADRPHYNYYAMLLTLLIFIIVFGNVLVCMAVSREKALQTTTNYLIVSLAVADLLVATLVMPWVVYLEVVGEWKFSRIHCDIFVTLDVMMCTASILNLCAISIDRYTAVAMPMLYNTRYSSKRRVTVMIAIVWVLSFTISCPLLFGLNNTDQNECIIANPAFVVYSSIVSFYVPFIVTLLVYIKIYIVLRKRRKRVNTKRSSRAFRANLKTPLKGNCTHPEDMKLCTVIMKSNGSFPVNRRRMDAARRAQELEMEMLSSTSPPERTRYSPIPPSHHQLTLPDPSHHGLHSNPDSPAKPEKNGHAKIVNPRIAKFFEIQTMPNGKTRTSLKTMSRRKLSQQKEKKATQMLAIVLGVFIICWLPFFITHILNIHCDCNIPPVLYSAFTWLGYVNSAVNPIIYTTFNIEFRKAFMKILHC
Sequence of 5-hydroxytryptamine receptor 2A (Rattus norvegicus) (P14842 whole entry): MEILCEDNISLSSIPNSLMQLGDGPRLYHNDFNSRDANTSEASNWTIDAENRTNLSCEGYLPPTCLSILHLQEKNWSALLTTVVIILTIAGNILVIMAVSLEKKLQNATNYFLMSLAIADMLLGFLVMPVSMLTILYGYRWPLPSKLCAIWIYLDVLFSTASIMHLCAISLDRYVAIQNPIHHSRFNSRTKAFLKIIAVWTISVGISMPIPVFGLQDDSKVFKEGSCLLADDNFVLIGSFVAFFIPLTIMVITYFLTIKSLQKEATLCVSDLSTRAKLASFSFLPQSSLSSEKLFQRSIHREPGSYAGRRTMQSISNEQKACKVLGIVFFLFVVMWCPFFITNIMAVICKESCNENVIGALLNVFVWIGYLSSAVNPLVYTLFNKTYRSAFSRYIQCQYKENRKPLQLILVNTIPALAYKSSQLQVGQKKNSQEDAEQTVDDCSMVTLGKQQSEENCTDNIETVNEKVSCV

SMILES: NCCc1c[nH]c2ccc(O)cc12
- pD2 [1]: 7.3

SMILES: NCCc1c[nH]c2ccc(C(N)=O)cc12
- pD2 [2]: 8.45

SMILES: COc1cccc(OC)c1OCCNCC1COc2ccccc2O1 (stereo not given)
- pKi [3]: 6.91
- pKi [4]: 9.37
- pKi [5]: 7.83
- pKi [6]: 6
- pKi [7]: 8.68

SMILES: COc1cccc(OC)c1OCCNCC1Oc2ccccc2CC1c1ccccc1 (stereo in doubt; 6)
- pKi [4]: 6.78
- pKi [8]: 6.86
- pKi [7]: 6.76
- pKi [9]: 6.51

SMILES: COc1cccc(OC)c1OCCNCC1=Cc2ccccc2OC1c1ccccc1 (stereo not given)
- pD2 [10]: 6.44
- pKi [11]: 7.14
- pKi [12]: 6.84
- pKi [13]: 6.95
- Max [14]: 40%
- pKi [7]: 8.08

SMILES: COc1cccc(OC)c1OCCNCC1C(=O)c2ccccc2CC1c1ccccc1 (stereo not given)
- pKi [3]: < 6
- pKi [4]: 8.06
- pKi [8]: 6.88
- pKi [5]: 6.45
- pKi [6]: 6.63
- pKi [7]: 6.83
- pKi [9]: 6.11

SMILES: COc1cccc(OC)c1OCCNC[C@H]1Oc2ccccc2O[C@@H]1c1ccccc1
- pKb [15]: 7.51
- pKb [16]: 8.18

SMILES: COc1cccc(OC)c1OCCNCC1C(=O)c2ccccc2SC1c1ccccc1 (stereo not given)
- pKi [4]: 7.42
- pKi [8]: 6.37
- pKi [12]: < 6
- pKi [7]: 7.36
